The record followed here is ChEMBL document CHEMBL4196090, “Design, synthesis and biological evaluation of piperazinyl-β-carbolinederivatives as anti-leishmanial agents” (Eur J Med Chem, 2018).

Structures are written as SMILES.

The subject of series [1] is Leishmania infantum. The experiment in a line: Selectivity ratio of EC50 for antileishmanial activity against Leishmania infantum JPCM5 MCAN/ES/98/LLM-87 promastigotes to EC50 for antileishmanial activity against Leishmania infantum JPCM5 MCAN/ES/98/LLM-87 amastigotes. In kind it is functional.
For series [2], the system named is Leishmania donovani. The series is described as follows: Antileishmanial activity against Leishmania donovani LdBOB amastigotes infected in human THP1 cells after 72 hrs by Giemsa staining based microscopic method. It counts as functional, organism-based. The conditions noted are these: THP-1, 72 h. An outline of the steps: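 THP-1 cells, kept in MEM plus 10% FBS, plated at 20,000/well with 10 nM PMA, 37 °C, 5% CO2, 75 h. Washed in PBS with 1 mM CaCl2, 0.5 mM MgCl2, 0.1% BSA. Infected with axenic LdBOB amastigotes at MOI 5 for 18 h, washed, serial compound dilutions for 72 h. Methanol fixation, Giemsa stain, ~200 macrophages/well counted. % infection vs untreated control (100%) gives EC50.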

The nature of series [3]: Selectivity index, ratio of CC50 for human HeLa cells to EC50 for Leishmania donovani LdBOB amastigotes infected in human THP1 cells. In kind it is toxicity, cell-based. The conditions noted are these: read-out: Ratio CC50/EC50. Put shortly:
(§1)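 Selectivity index computed as CC50 (HeLa, Alamar blue) divided by EC50 for the respective parasite stage.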

Series [4] relates to Leishmania infantum. The series is described as follows: Antileishmanial activity against Leishmania infantum JPCM5 MCAN/ES/98/LLM-87 axenic amastigotes after 72 hrs by alamar blue assay. In kind it is functional, organism-based. Particulars: MCAN/ES/98/LLM-87, 72 h. An outline of the steps:
(§2)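 Axenic amastigotes (L. donovani LdBOB; L. infantum clone JPCM5, grown at 26 °C in HOMEM) incubated 72 h with compounds. Viability read by Alamar blue; EC50 determined.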

A short description of series [5]: Selectivity index, ratio of CC50 for human HeLa cells to EC50 for Leishmania infantum JPCM5 MCAN/ES/98/LLM-87 promastigotes. In kind it is toxicity. Particulars: read-out: Ratio CC50/EC50. Put shortly: as §1
Series [6] concerns Leishmania donovani. The series is described as follows: Antileishmanial activity against Leishmania donovani promastigotes after 72 hrs by alamar blue assay. It counts as functional, organism-based. An outline of the steps: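 L. donovani promastigotes grown at 26 °C in M199 plus 10% heat-inactivated FCS. Exposed to serial compound dilutions for 72 h, then Alamar blue read-out to give EC50.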
(The colour change of resazurin is a common sign of viable cells or microbes.)

The nature of series [7]: Selectivity index, ratio of CC50 for human HeLa cells to EC50 for Leishmania donovani LdBOB axenic amastigotes. It counts as toxicity. Particulars: read-out: Ratio CC50/EC50. An outline of the steps:
as §1

Series [8] is described as follows: Selectivity index, ratio of CC50 for human HeLa cells to EC50 for Leishmania donovani promastigotes. It counts as toxicity. Particulars: read-out: Ratio CC50/EC50. An outline of the steps: as §1
Series [9] is described as follows: Selectivity index, ratio of CC50 for human HeLa cells to EC50 for Leishmania infantum JPCM5 MCAN/ES/98/LLM-87 axenic amastigotes. In kind it is toxicity. Particulars: read-out: Ratio CC50/EC50. An outline of the steps:
as §1

Series [10] is described as follows: Cytotoxicity against human HeLa cells after 65 hrs by alamar blue assay. It counts as cell-based. An outline of the steps: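 HeLa cells first screened at 500 µM. Active compounds then tested for CC50: cells seeded at 2 × 10^4/well, exposed to compound 65 h, then Alamar Blue added for a further 5 h.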
For series [11], the system named is Leishmania donovani. The experiment in a line: Antileishmanial activity against Leishmania donovani LdBOB axenic amastigotes after 72 hrs by alamar blue assay. In kind it is functional, organism-based. An outline of the steps: as §2
Series [12] relates to Leishmania infantum. The experiment in a line: Antileishmanial activity against Leishmania infantum JPCM5 MCAN/ES/98/LLM-87 promastigotes after 72 hrs by alamar blue assay. In kind it is functional, organism-based. The conditions noted are these: MCAN/ES/98/LLM-87, 72 h. An outline of the steps:
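L. infantum JPCM5 promastigotes grown at 26 °C in HOMEM. Exposed to serial compound dilutions for 72 h, then Alamar blue read-out to give EC50.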

The subject of series [13] is Leishmania infantum. The experiment in a line: Potency index, ratio of pentamidine EC50 to compound EC50 for antileishmanial activity against Leishmania infantum JPCM5 MCAN/ES/98/LLM-87 promastigotes. In kind it is functional.
Series [14] deals with Leishmania infantum. The series is described as follows: Potency index, ratio of miltefosine EC50 to compound EC50 for antileishmanial activity against Leishmania infantum JPCM5 MCAN/ES/98/LLM-87 promastigotes. It counts as functional.

`COc1ccc(N2CCN(C(=O)c3cc4c([nH]c5ccccc54)c(-c4ccccc4)n3)CC2)cc1`: the “Ratio EC50” value in series [1] was 2 - 5. For the same compound, the EC50 – broadly, the concentration at which the effect is half-maximal – in series [2] stood at 9.2 µM; in [4] it was 5.2 µM; in series [6], 6.32 µM; in [11], 2.8 µM; in [12], 9.07 µM. Besides, the selectivity ratio is over 54.4 in series [3]; over 55.1 in series [5]; over 179 in [7]; over 79.1 in series [8]; over 96.2 in series [9]. Besides, in series [10], the CC50 (in general, the concentration at which the toxic effect on the cells reaches its halfway point) at 65 h is over 500 µM.
As to `Cc1ccccc1N1CCN(C(=O)c2cc3c([nH]c4ccccc43)c(-c3ccccc3)n2)CC1`, the EC50 in series [2] stood at 9.6 µM; in [6], 12.6 µM; in series [11], 6 µM; in [12], 36.2 µM. For the same compound, the selectivity ratio in series [3] is over 52.1; in [5] it was over 13.8; in [7], over 83.3; in [8], over 39.7. In addition, the CC50 at 65 h in series [10] was over 500 µM.
Regarding `O=C(c1cc2c([nH]c3ccccc32)c(-c2ccccc2)n1)N1CCN(c2ccc([N+](=O)[O-])cc2)CC1`, the EC50 in series [2] came out at 21.5 µM; in series [4] it was 24.8 µM; in series [6] it was 12.8 µM; in series [11], 11.8 µM; in series [12] it was 19.8 µM. For the same compound, the selectivity ratio in series [3] was over 23.3; in [5], over 25.5; in series [7], over 42.4; in series [8], over 39.1; in [9], over 20.2. For the same compound, the CC50 at 65 h in series [10] was over 500 µM.
Consider `O=C(c1cc2c([nH]c3ccccc32)c(-c2ccccc2)n1)N1CCN(c2cccc(Cl)c2Cl)CC1`, for which the “Ratio EC50” value in series [1] was 2 - 5. Further, the EC50 in series [2] stood at 6.4 µM; in series [4] it was 2.9 µM; in [6], 6.95 µM; in series [11] it was 5.7 µM; in series [12], 10.7 µM. For the same compound, the selectivity ratio in series [3] is over 78.1; in series [5] it was over 46.7; in series [7], over 87.7; in series [8] it was over 71.9; in [9], over 172. Besides, the CC50 at 65 h in [10] was over 500 µM.
With `O=C(c1cc2c([nH]c3ccccc32)c(-c2ccccc2)n1)N1CCN(Cc2ccccc2)CC1`, the EC50 in series [2] was found to be 8.8 µM; in series [6] it was 16.4 µM; in series [11], 12.6 µM; in series [12] it was 24.3 µM. The selectivity ratio in [3] worked out at 3.3; in [5], 1.2; in series [7], 2.3; in series [8], 1.8. In addition, in [10], the cytotoxic concentration (CC50) at 65 h stood at 28.9 µM.
`O=C(c1cc2c([nH]c3ccccc32)c(-c2ccccc2)n1)N1CCN(c2ccccc2F)CC1`: the EC50 was determined as 4 µM in [2]; 9.4 µM in series [4]; 3.47 µM in [6]; 2.8 µM in series [11]; 14.9 µM in [12]. In addition, the selectivity ratio was over 125 in series [3]; over 33.6 in series [5]; over 179 in [7]; over 144 in [8]; over 53.2 in series [9]. Besides, the CC50 at 65 h in [10] is over 500 µM.
Consider `Cc1ccc(N2CCN(C(=O)c3cc4c([nH]c5ccccc54)c(-c4ccccc4)n3)CC2)cc1`, for which the “Ratio EC50” value in [1] is 2 - 5. Further, the EC50 turned out to be 5.7 µM in series [2]; 6.2 µM in series [4]; 4.91 µM in series [6]; 3.3 µM in [11]; 9.63 µM in series [12]. Moreover, the selectivity ratio was over 87.7 in series [3]; over 51.9 in series [5]; over 152 in series [7]; over 102 in series [8]; over 80.6 in series [9]. This compound also registered a CC50 at 65 h in [10] of over 500 µM.
Consider `O=C(c1cc2c([nH]c3ccccc32)c(-c2ccccc2)n1)N1CCN(c2ccncc2)CC1`, for which the selectivity ratio in series [5] and in series [8] was 1.2 throughout. Besides, the EC50 turned out to be 68.5 µM in series [6] and 66.7 µM in series [12]. The CC50 at 65 h in [10] worked out at 78.7 µM.
Regarding `O=C(c1cc2c([nH]c3ccccc32)c(-c2ccccc2)n1)N1CCN(c2ccccn2)CC1`, the EC50 in series [2] was determined as 11.9 µM; in [6], 7.5 µM; in [11], 5.1 µM; in [12] it was 34 µM. Also, the selectivity ratio is over 42 in series [3], over 14.7 in [5], over 98 in series [7] and over 66.7 in series [8]. The compound also yielded a CC50 at 65 h in series [10] of over 500 µM.
As to `O=C(c1cc2c([nH]c3ccccc32)c(-c2ccccc2)n1)N1CCN(c2ccc(Cl)cc2)CC1`, the selectivity ratio is over 15.2 in series [5] and over 12.9 in [8]. The EC50 in [6] turned out to be 38.6 µM; in series [12], 33 µM. Moreover, the CC50 at 65 h in [10] is over 500 µM.
Take `COc1ccccc1N1CCN(C(=O)c2cc3c([nH]c4ccccc43)c(-c3ccccc3)n2)CC1`: the “Ratio EC50” value is 2 - 5 in [1], 4 in series [13] and 4 in [14]. Also, the EC50 came to 8 µM in series [2]; 4.9 µM in [4]; 3.49 µM in series [6]; 2.3 µM in [11]; 3.35 µM in series [12]. Further, the selectivity ratio in series [3] came out at 25.6; in series [5] it was 61.1; in series [7], 89; in series [8], 58.7; in series [9] it was 41.8. Besides, it took 205 µM to reach half-maximal cytotoxicity in [10] (CC50 at 65 h).
With `O=C(c1cc2c([nH]c3ccccc32)c(-c2ccccc2)n1)N1CCN(c2ccccc2)CC1`, the EC50 in [2] was determined as 7.3 µM; in series [4], 4.5 µM; in series [6] it was 16.3 µM; in [11], 12.5 µM; in series [12] it was 12.5 µM. The selectivity ratio is 5.2 in series [3]; 3 in series [5]; 3 in series [7]; 2.3 in series [8]; 8.5 in series [9]. This compound also gave a CC50 at 65 h in series [10] of 38.1 µM.
Turning to `O=C(c1cc2c([nH]c3ccccc32)c(-c2ccccc2)n1)N1CCN(c2ccc(F)cc2)CC1`, the EC50 in series [2] is 22.3 µM; in series [4], 11.3 µM; in series [6], 17.5 µM; in series [11], 12.6 µM; in [12], 14.1 µM. The selectivity ratio in series [3] was over 22.4; in series [5], over 35.5; in series [7], over 39.7; in series [8], over 28.6; in series [9] it was over 44.2. The compound also yielded a CC50 at 65 h in [10] of over 500 µM.
For `O=C(c1cc2c([nH]c3ccccc32)c(-c2ccccc2)n1)N1CCN(c2ccccc2Cl)CC1`, the EC50 in series [2] worked out at 8.5 µM; in [4] it was 12.2 µM; in series [6], 6.98 µM; in series [11], 5.8 µM; in series [12], 15.7 µM. The selectivity ratio in series [3] was over 58.8; in series [5], over 31.8; in [7] it was over 86.2; in series [8] it was over 71.6; in series [9], over 41. In addition, in [10], the cytotoxic concentration (CC50) at 65 h is over 500 µM.
Turning to `O=C(c1cc2c([nH]c3ccccc32)c(-c2ccccc2)n1)N1CCN(c2cccc(Cl)c2)CC1`, the EC50 in series [2] turned out to be 6.8 µM; in [4], 3.3 µM; in series [6], 13.2 µM; in series [11] it was 10.2 µM; in series [12] it was 15.9 µM. For the same compound, the selectivity ratio in series [3] stood at 2.7; in series [5], 1.2; in series [7], 1.8; in series [8], 1.4; in series [9], 5.6. Also, the cytotoxic concentration (CC50) at 65 h in series [10] is 18.4 µM.
As to `CCCCCCCCCCCCCCCCOP(=O)([O-])OCC[N+](C)(C)C` [MILTEFOSINE], the EC50 stood at 6.4 µM in [2]; 4.8 µM in [4]; 3.12 µM in series [6]; 2.8 µM in [11]; 12.6 µM in series [12].
The corresponding values for `N=C(N)c1ccc(OCCCCCOc2ccc(C(=N)N)cc2)cc1` [PENTAMIDINE] are 23.7 µM, 2.7 µM, 6.4 µM, 1.6 µM and 8.31 µM.
